Assay results reported in the RNAGym collection of RNA variant scans (doi:10.1038/s41586-018-0170-7).

B1: tRNA (parent)
chain: GUUCCGUUGGCGUAAUGGUAACGCGUCUCCCUCCUAAGGAGAAGACUGCGGGUUCGAGUCCCGUACGGAACG

Variants of: B1
Assay: yeast fitness, log relative to wild type (ln ratio); higher = fitter; tRNA-Arg(CCU), competitive growth, 37 C, 1 M NaCl
How it was run: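 Variants were counted by 125 bp paired-end Illumina sequencing after pools of a combinatorial tRNA-Arg(CCU) library, held on a HIS3 centromeric plasmid in BY4742 lacking the chromosomal gene, grew ~6.5 generations (~26.5 h) in SC-HIS 1M NaCl at 37 °C. Each genotype's fitness is the natural log of its generations relative to the wild type's. Generations were OD-scaled log2 output/input frequencies, inverse-variance weighted over replicates.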

Variant | yeast fitness (ln)
GUUCCGUUGGCGUAAUGGUAACGCGUUUCCCUCCUAAGGAGACGAUUGCGGGUUCGAGUCCCGUACGGGUCG [C27U A43C C46U A69G A70U] | -0.0621
ACUCCAUUGGCGUAAUGGUAACGCGUUUCCCUCCUAAGGAGAAGACUGCGGGUUCGAGUCCCGUAUGGGUCG [G1A U2C G6A C27U C66U A69G A70U] | -0.0942
GUUCCGUUGGCGUAAUGGUAACGCGUCUCCCUCCUAAGGAGACGAUUGCGGGUUCGAGUCCCGUAUGGGUCG [A43C C46U C66U A69G A70U] | -0.121
GUUCCAUUGGCGUAAUGGUAACGCGUCUCCCUCCUAAGGAGAAGACUGCGGGUUCGAGUCCCGUACGGAGUG [G6A A70G C71U] | -0.175
GGUCCUUUGGCGUAAUGGUAACGCGUUUCCCUCCUAAGGAGAAGACUGCGGGUUCGAGUCCCGUACGGAAUG [U2G G6U C27U C71U] | -0.218
GUUCCUUUGGCGUAAUGGUAACGCGUUUCCCUCCUAAGGAGACGAUUGCGGGUUCGAGUCCCGUAUGGAAUG [G6U C27U A43C C46U C66U C71U] | -0.355
AGUCCUUUGGCGUAAUGGUAACGCGUCUCCCUCCUAAGGAGAAGACUGCGGGUUCGAGUCCCGUAUGGAGUG [G1A U2G G6U C66U A70G C71U] | -0.264
GUUCCUUUGGCGUAAUGGUAACGCGUUUCCCUCCUAAGGAGAAGACUGCGGGUUCGAGUCCCGUACGGGGCG [G6U C27U A69G A70G] | -0.33
AGUCCAUUGGCGUAAUGGUAACGCGUCUCCCUCCUAAGGAGAAGACUGCGGGUUCGAGUCCCGUACGGGUCG [G1A U2G G6A A69G A70U] | -0.153
GGUCCGUUGGCGUAAUGGUAACGCGUUUCCCUCCUAAGGAGACGAUUGCGGGUUCGAGUCCCGUACGGAACG [U2G C27U A43C C46U] | -0.0622
AGUCCAUUGGCGUAAUGGUAACGCGUCUCCCUCCUAAGGAGACGAUUGCGGGUUCGAGUCCCGUAAGGAGCG [G1A U2G G6A A43C C46U C66A A70G] | -0.26
ACUCCAUUGGCGUAAUGGUAACGCGUUUCCCUCCUAAGGAGAAGAUUGCGGGUUCGAGUCCCGUACGGGUCG [G1A U2C G6A C27U C46U A69G A70U] | -0.07
GCUCCAUUGGCGUAAUGGUAACGCGUUUCCCUCCUAAGGAGACGACUGCGGGUUCGAGUCCCGUAAGGAUCG [U2C G6A C27U A43C C66A A70U] | -0.0983
AGUCCAUUGGCGUAAUGGUAACGCGUCUCCCUCCUAAGGAGACGAUUGCGGGUUCGAGUCCCGUAUGGGUCG [G1A U2G G6A A43C C46U C66U A69G A70U] | -0.306
AUUCCUUUGGCGUAAUGGUAACGCGUUUCCCUCCUAAGGAGAAGACUGCGGGUUCGAGUCCCGUAAGGAUCG [G1A G6U C27U C66A A70U] | -0.407
GUUCCUUUGGCGUAAUGGUAACGCGUUUCCCUCCUAAGGAGACGACUGCGGGUUCGAGUCCCGUAUGGAUUG [G6U C27U A43C C66U A70U C71U] | -0.372
GUUCCGUUGGCGUAAUGGUAACGCGUCUCCCUCCUAAGGAGACGAUUGCGGGUUCGAGUCCCGUACGGGGCG [A43C C46U A69G A70G] | -0.0166
GGUCCAUUGGCGUAAUGGUAACGCGUUUCCCUCCUAAGGAGAAGAUUGCGGGUUCGAGUCCCGUACGGGGCG [U2G G6A C27U C46U A69G A70G] | -0.174
GUUCCUUUGGCGUAAUGGUAACGCGUUUCCCUCCUAAGGAGACGACUGCGGGUUCGAGUCCCGUACGGAUCG [G6U C27U A43C A70U] | -0.309

Variant | yeast fitness (ln)
GGUCCGUUGGCGUAAUGGUAACGCGUCUCCCUCCUAAGGAGAAGACUGCGGGUUCGAGUCCCGUAUGGGUCG [U2G C66U A69G A70U] | -0.285
AUUCCGUUGGCGUAAUGGUAACGCGUCUCCCUCCUAAGGAGACGACUGCGGGUUCGAGUCCCGUAAGGGGUG [G1A A43C C66A A69G A70G C71U] | -0.249
GCUCCUUUGGCGUAAUGGUAACGCGUUUCCCUCCUAAGGAGAAGAUUGCGGGUUCGAGUCCCGUAUGGGUUG [U2C G6U C27U C46U C66U A69G A70U C71U] | -0.546
AUUCCGUUGGCGUAAUGGUAACGCGUCUCCCUCCUAAGGAGACGACUGCGGGUUCGAGUCCCGUACGGAUUG [G1A A43C A70U C71U] | -0.32
AGUCCAUUGGCGUAAUGGUAACGCGUCUCCCUCCUAAGGAGAAGACUGCGGGUUCGAGUCCCGUACGGAGCG [G1A U2G G6A A70G] | -0.16
AUUCCGUUGGCGUAAUGGUAACGCGUCUCCCUCCUAAGGAGAAGAUUGCGGGUUCGAGUCCCGUAAGGAAUG [G1A C46U C66A C71U] | -0.243
ACUCCGUUGGCGUAAUGGUAACGCGUCUCCCUCCUAAGGAGAAGAUUGCGGGUUCGAGUCCCGUACGGAUCG [G1A U2C C46U A70U] | -0.0782
AUUCCUUUGGCGUAAUGGUAACGCGUUUCCCUCCUAAGGAGACGAUUGCGGGUUCGAGUCCCGUACGGAGUG [G1A G6U C27U A43C C46U A70G C71U] | -0.321
GCUCCUUUGGCGUAAUGGUAACGCGUUUCCCUCCUAAGGAGAAGACUGCGGGUUCGAGUCCCGUACGGAUUG [U2C G6U C27U A70U C71U] | -0.136
AUUCCUUUGGCGUAAUGGUAACGCGUCUCCCUCCUAAGGAGAAGAUUGCGGGUUCGAGUCCCGUACGGGUUG [G1A G6U C46U A69G A70U C71U] | -0.321
GGUCCAUUGGCGUAAUGGUAACGCGUUUCCCUCCUAAGGAGACGAUUGCGGGUUCGAGUCCCGUAUGGAUUG [U2G G6A C27U A43C C46U C66U A70U C71U] | -0.598
AUUCCGUUGGCGUAAUGGUAACGCGUCUCCCUCCUAAGGAGACGAUUGCGGGUUCGAGUCCCGUACGGAUCG [G1A A43C C46U A70U] | -0.0611
GGUCCUUUGGCGUAAUGGUAACGCGUCUCCCUCCUAAGGAGAAGACUGCGGGUUCGAGUCCCGUAUGGGUCG [U2G G6U C66U A69G A70U] | -0.409
GCUCCAUUGGCGUAAUGGUAACGCGUUUCCCUCCUAAGGAGAAGACUGCGGGUUCGAGUCCCGUACGGGAUG [U2C G6A C27U A69G C71U] | -0.0988
ACUCCUUUGGCGUAAUGGUAACGCGUUUCCCUCCUAAGGAGAAGACUGCGGGUUCGAGUCCCGUACGGAGCG [G1A U2C G6U C27U A70G] | -0.186
AGUCCUUUGGCGUAAUGGUAACGCGUUUCCCUCCUAAGGAGAAGACUGCGGGUUCGAGUCCCGUACGGGUUG [G1A U2G G6U C27U A69G A70U C71U] | -0.404
AGUCCGUUGGCGUAAUGGUAACGCGUCUCCCUCCUAAGGAGACGAUUGCGGGUUCGAGUCCCGUAAGGAGUG [G1A U2G A43C C46U C66A A70G C71U] | -0.187
GGUCCAUUGGCGUAAUGGUAACGCGUUUCCCUCCUAAGGAGAAGAUUGCGGGUUCGAGUCCCGUAUGGGUCG [U2G G6A C27U C46U C66U A69G A70U] | -0.0313
AGUCCGUUGGCGUAAUGGUAACGCGUUUCCCUCCUAAGGAGAAGACUGCGGGUUCGAGUCCCGUACGGGUUG [G1A U2G C27U A69G A70U C71U] | -0.386
